# Rows were chosen to be rich in hits. Some 2.1% of all compounds tested hit in one or more screens of this group.
# LMP1 NFkB inh – EBV LMP1-driven NF-kappaB luciferase reporter inhibitors, primary screen, cell-based, luminescence, single point; LMP1-induced NF-kappaB luciferase reporter cells; hit rate 0.69% among 350,000; inhibition, % at 12.5 µM; in the data active means inhibition above about 41%
# Shn3 inh set2 – reduction of Shn3 3'UTR firefly luciferase signal, primary screen, Schnurri-3 inhibitor project, cell-based, Clone20 osteoblasts, set 2 | Clone20 osteoblast Shn3 3'UTR firefly luciferase, 24 h | inhibition, % at 12.5 µM | hit rate 0.52% among 360,000 | AID 588674, 2011;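 active means mean inhibition of at least 75% with every replicate also reaching 75%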
# FN deposition inh – inhibitors of fibronectin matrix deposition, primary screen, AH1F cells, Alexa488-fibronectin fluorescence, plate reader. AID 743247, 2014. hit rate 0.086% among 350,000. inhibition, % at 12.6 µM. AH1F fibroblasts, overnight;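 active means mean inhibition across replicates of 30% or more, regardless of how many single replicates reach that level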
#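 Schedule: 1 h cell adhesion before compound, then overnight fibronectin incubation; test system: AH1F fibroblast monolayer depositing Alexa488-labelled fibronectin into matrix; quantity: 10000 AH1F cells per well; probe or stimulus: fluorescent fibronectin at 24 nM final; signal: fluorescence, ex 485 nm, em 525 nm; evaluation: percent inhibition as loss of matrix-bound fibronectin fluorescence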
# EWS-Fli inh – EWS/Fli-driven NR0B1 reporter inhibitors, primary screen, A673 cells, NR0B1 luciferase, luminescence, MLPCN library; viability-normalised; inhibition, % at 12.6 µM; hit rate 0.67% among 350,000;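 active means mean inhibition of at least 50% after viability correction, with every replicate also passing that limit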;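 further: firefly luciferase signal divided by Alamar Blue viability fluorescence both relative to DMSO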
# aSyn 5UTR inh – MLPCN primary screen, SNCA 5' untranslated region; hit rate 0.82% among 300,000; inhibition, % (tested at 7.5 µM); AID 1813, 2009; alpha-synuclein 5'UTR reporter, inhibitor activity; in the data active means inhibition above about 60%;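 further: H4 neuroglioblastoma cells stably carrying SNCA 5'UTR luciferase fusion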
# PAX8 reporter – inhibitors of PAX8-driven TPO luciferase reporter, primary screen, RMG-I cells, single concentration; SteadyGlo, 24 h; inhibition, % at 12.6 µM; hit rate 1.2% among 360,000; AID 652154, 2013;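 active means mean replicate inhibition at least 60% with every replicate also reaching 60%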;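 further: luciferase light reporting Pax8 driven TPO promoter activity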
# DNA binder FP – DNA binders by acridine orange displacement, dose response, counter-screen for EWS/Fli inhibitor project, biochemical, fluorescence polarization, cherry-pick. hit rate 2% among 640. AID 720586, 2013. shares compounds with EWS-Fli inh. AC35, µM (titrated, usually from 68 µM). salmon sperm DNA acridine orange fluorescence polarization;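 active means fitted curve reaches a 35% signal fall AC35 below twice the sample's top valid tested dose, actives reach about 48 µM in these data; inactive means the rest, including activity in the rising direction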;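 further: lower polarization ratio signals compound binding to DNA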
# A number is an active result; - = inactive; ? = inconclusive; . = not tested or not shown; ! = not confirmed by another sample.
SMILES,LMP1 NFkB inh,Shn3 inh set2,FN deposition inh,EWS-Fli inh,aSyn 5UTR inh,PAX8 reporter,others
O=[N+]([O-])/C=C/c1cn(Cc2ccccc2)c2ccccc12,-,-,.,.,-,.,
CO[C@H](CN(C)C(=O)c1ccc2c(c1)OCO2)[C@@H](C)CN([C@@H](C)CO)S(=O)(=O)c1ccccc1,.,.,-,-,.,.,
O=C(C[C@H]1C[C@@H]2c3cc(NS(=O)(=O)c4ccc(F)cc4)ccc3O[C@@H]2[C@H](CO)O1)NCc1ccc(-c2ccccc2)cc1,.,.,-,-,.,65,
CCOC(=O)C1=C(CC)Nc2ccccc2N=C1NC(=O)c1cc(C)on1,-,-,-,-,.,-,
COc1ccccc1/C=N/NC(=O)c1c(-c2ccccc2)noc1C,-,-,-,-,-,-,
COc1ccc(N2CC(C(=O)N/N=C/c3ccc([N+](=O)[O-])cc3)CC2=O)cc1 (stereo unspecified),-,-,-,-,-,-,
Cc1ccc(S(=O)(=O)n2cc(-c3ccccc3)c3ccccc32)cc1,-,-,-,60,.,-,
COc1cc2oc3cc(C#Cc4ccc(N)cc4)ccc3c(=O)c2cc1OC,-,-,-,55,-,-,DNA binder FP=-
CCn1c(C)nc2cc(C(=O)N/N=C/c3ccc(O)cc3)ccc21,-,-,-,-,-,-,
C[C@@H]1CCCCO[C@H](CN(C)C(=O)Nc2ccc(C(F)(F)F)cc2)[C@H](C)CN([C@@H](C)CO)C(=O)c2cc(NC(=O)CCC(F)(F)F)ccc2O1,.,.,.,-,.,-,
Cc1cc(C(=O)NC2CCCc3c2cnn3-c2cccc(C)c2C)n(C)n1 (stereo unspecified),-,90.8,.,.,-,-,
C[C@@H]1CCCCO[C@@H](CN(C)Cc2ccc(C(F)(F)F)cc2)[C@H](C)CN([C@H](C)CO)C(=O)c2cc(NC(=O)Nc3ccc(C(F)(F)F)cc3)ccc2O1,.,.,-,-,.,68.5,
CCc1cnc(N2[C@@H](C#N)[C@@H](c3ccc(C#CC(C)C)cc3)[C@@H]2CO)s1,.,.,-,-,.,113,
O=C(C[C@H]1CC[C@H]2[C@@H](COC[C@H](O)CN2Cc2cc(F)ccc2F)O1)N1CCc2ccccc2C1,.,.,-,-,.,-,
CCCCC(=O)NC(c1ccco1)c1c(O)ccc2ccccc12 (stereo unspecified),-,-,.,.,-,.,
COCC(C)n1c(C)cc(C(=O)COC(=O)c2cccn2C)c1C (stereo unspecified),?,-,-,61.5,.,-,
N=c1ccn2c(n1)O[C@H]1[C@H](O)[C@@H](CO)O[C@H]12,-,-,-,53,-,-,DNA binder FP=-
CC(=O)Nc1ccc2c(c1)C(=O)N(C)[C@@H]1CC[C@@H](CC(=O)NCc3ccc(Cl)cc3)O[C@H]1CO2,.,.,-,-,.,-,
COCC(=O)Nc1ccc2c(c1)[C@@H]1C[C@H](CC(=O)NCc3ccccc3F)O[C@@H](CO)[C@@H]1O2,.,.,.,-,.,-,
Cc1noc(C)c1S(=O)(=O)Nc1cccc2c1O[C@H](CN(C)Cc1ccc(C(=O)Nc3ccccc3N)cc1)[C@H](C)CN([C@@H](C)CO)C2=O,.,.,-,-,.,.,
NC(=O)NC(Cc1ccccc1)c1ccccc1 (stereo unspecified),-,-,.,-,-,.,
CS(=O)(=O)Nc1cccc(-c2cc(NC=O)c3ncc(-c4ccc(F)cc4)n3c2)c1,.,-,-,-,.,80.7,
COc1ccccc1/C=N/NC(=O)c1cccc(NC(=O)c2ccccc2C)c1,-,-,-,-,-,-,
COc1cccc(C(=O)NC2CCCc3c2cnn3-c2ccc(C)c(C)c2)c1OC (stereo unspecified),-,-,-,-,-,-,
O=C(c1ccco1)N1CCN(c2ccc(Cl)cc2)CC1,-,-,-,.,-,-,
SMILES,LMP1 NFkB inh,Shn3 inh set2,FN deposition inh,EWS-Fli inh,aSyn 5UTR inh,PAX8 reporter,others
O=C(O)c1cccc(COc2ccc(CO)cc2Cl)c1,91,89,.,89,105,.,
CCCN(C)C[C@@H]1Oc2ncc(-c3ccccc3)cc2C(=O)N([C@H](C)CO)C[C@H]1C,.,.,.,-,.,-,
O=C(Nc1ccc(F)c(F)c1)c1ccc(F)c(S(=O)(=O)N2CCC3(CC2)OCCO3)c1,-,84,-,-,-,-,
Cc1cc(C(=O)Nc2cccc3c2O[C@@H](CN(C)Cc2ccc(-c4ccccc4)cc2)[C@H](C)CN([C@H](C)CO)C3=O)n(C)n1,.,.,.,-,.,69.8,
Cc1ccc(S(=O)(=O)Nc2ccc3c(c2)C(=O)N([C@H](C)CO)C[C@H](C)[C@H](CN(C)C(=O)C2CCCCC2)OCCCC[C@H](C)O3)cc1,.,.,-,-,.,-,
CC(C)C[C@H]1CNC(=S)N1CC1CCN(CC2CCC(C(C)(C)C)CC2)CC1 (stereo partly specified),-,93.1,.,-,.,-,
Cc1cccc(NC(=O)Nc2ccc3c(c2)C(=O)N(C)[C@@H]2CC[C@H](CC(=O)NCc4ccccc4Cl)O[C@@H]2CO3)c1,.,.,-,-,.,-,
c1ccc(-c2cnnc(-c3ccccn3)n2)cc1,-,-,-,-,-,-,
Cc1cc(C(=O)Nc2ccc3c(c2)C(=O)N(C)[C@@H]2CC[C@H](CC(=O)N[C@H](C)c4ccccc4)O[C@H]2CO3)no1,.,.,-,58,.,-,DNA binder FP=-
CCCCN(C=O)c1c(CC)nc2ccc(C(=O)N(CC)CCN(C)C)cn12,.,-,-,-,.,-,
Cc1onc(-c2ccccc2Cl)c1C(=O)N1CCN(C=O)CC1,-,-,-,.,-,-,
Cc1cnc(NC(=O)COc2ccccc2Cl)s1,66,-,.,.,82,.,
Cc1scc(C(=O)N/N=C/c2ccc([N+](=O)[O-])o2)c1C,-,-,-,-,85,-,
Cc1ccc(S(=O)(=O)N(C)C[C@@H]2OCCCC[C@@H](C)Oc3ccc(NS(=O)(=O)c4ccc(Cl)cc4)cc3C(=O)N([C@H](C)CO)C[C@H]2C)cc1,.,.,-,-,.,77.4,
CCN1C(=O)N[C@@H](CCc2ccccc2)[C@H](C(C)=O)[C@H]1C,58,-,-,-,-,-,
O=C(c1ccco1)N1N=C(c2ccc(Br)cc2)CC1(O)C(F)(F)F (stereo unspecified),-,-,-,-,-,97.0,
O=C(C[C@@H]1C[C@H]2c3cc(NC(=O)C4CCOCC4)ccc3O[C@H]2[C@H](CO)O1)NCc1ccc(Oc2ccccc2)cc1,.,.,.,-,.,89.9,
COc1ccc(OC)c(-c2cc(C(F)(F)F)c3c(n2)sc2c(O)cc(=O)[nH]c23)c1,-,-,.,89,-,-,DNA binder FP=-
O=C(Nc1cccc(O)c1)c1cc(-c2ccc3c(c2)OCO3)on1,-,-,-,-,69.3,-,
COC(=O)C[C@@H]1CC[C@@H]2[C@H](COc3ccc(NC(=O)c4cc(C)on4)cc3C(=O)N2C)O1,.,.,-,60,.,-,DNA binder FP=-
COc1cc2sc(NC(=O)c3ccco3)nc2cc1Cl,-,-,-,-,-,-,
